Assay results as given in ChEMBL document CHEMBL1138546, “Synthesis and antimalarial activity of hydroxyethylpiperazine derivatives” (Eur J Med Chem, 2009).
Converted amounts (≈) assume the structure as drawn.

Key:
Plasmodium falciparum = assay: Antimalarial activity after 24 hrs against chloroquine-resistant Plasmodium falciparum W2 by [3H]hypoxanthine uptake; assay type: functional, organism-based
Method in brief: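 P. falciparum cultured in human O+ erythrocytes, 5% hematocrit, RPMI 1640 plus 10% human plasma. Sorbitol-synchronized trophozoites set at 2% parasitaemia, 2.5% hematocrit with ethanol-dissolved compounds at various concentrations in hypoxanthine-free RPMI 1640; chloroquine reference in each run. Growth read by [³H]-hypoxanthine incorporation; IC50 versus drug-free controls from curve fitting of dose-response data.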

[1] = Cytotoxicity against mouse J774 cells assessed as cell viability at 0.1 ug/ml after 24 hrs by MTT assay; assay type: cell-based; conditions: read-out: Activity
Method in brief: (§1)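 Murine J774 monocyte/macrophages seeded at 2×10^6 cells/well, left 1 h at 37 °C, 5% CO2 in RPMI 1640 with 10% fetal bovine serum, 2 mM L-glutamine, 25 µg/ml gentamicin, pH 7.4. Adherent cells exposed to compounds (0.1–100 µg/ml) for 20 h, then MTT (5 mg/ml) added for 4 h. Formazan dissolved in DMSO, absorbance read at 540 nm. Result given as percent viability.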

[2] = Cytotoxicity against mouse J774 cells assessed as cell viability at 1 ug/ml after 24 hrs by MTT assay; assay type: cell-based; conditions: read-out: Activity; method in brief: as §1
[3] = Cytotoxicity against mouse J774 cells assessed as cell viability at 10 ug/ml after 24 hrs by MTT assay; assay type: cell-based; conditions: read-out: Activity; method in brief: as §1
[4] = Cytotoxicity against mouse J774 cells assessed as cell viability at 100 ug/ml after 24 hrs by MTT assay; assay type: cell-based; conditions: read-out: Activity; method in brief: as §1

| Structure (SMILES) | IC50 (Plasmodium falciparum) [mg/L] | viability at 24 h, 0.1 ug/ml [1] [%] | viability at 24 h, 1 ug/ml [2] [%] | viability at 24 h, 10 ug/ml [3] [%] | viability at 24 h, 100 ug/ml [4] [%] |
| --- | --- | --- | --- | --- | --- |
| CC(C)(C)OC(=O)N[C@@H](Cc1ccccc1)[C@H](O)CN1CCN(Cc2ccc(F)cc2)CC1 | 7.5 (≈ 16.4 µM) | 100 | 100 | 99 | 90 |
| CC(C)(C)OC(=O)N[C@@H](Cc1ccccc1)[C@H](O)CN1CCN(Cc2ccc3c(c2)OCO3)CC1 | 5.1 (≈ 10.5 µM) | 100 | 98 | 100 | 82 |
| CC(C)(C)OC(=O)N[C@@H](Cc1ccccc1)[C@H](O)CN1CCN(Cc2ccc(N)cc2)CC1 | 15.8 (≈ 34.8 µM) | 100 | 98 | 98 | 85 |
| COc1ccc(CN2CCN(C[C@@H](O)[C@H](Cc3ccccc3)NC(=O)OC(C)(C)C)CC2)cc1 | 6.2 (≈ 13.2 µM) | 100 | 100 | 100 | 85 |
| CC(C)(C)OC(=O)N[C@@H](Cc1ccccc1)[C@H](O)CN1CCNCC1 | > 50 | 100 | 100 | 100 | 65 |
| CC(C)(C)OC(=O)N[C@@H](Cc1ccccc1)[C@H](O)CN1CCN(Cc2ccc([N+](=O)[O-])cc2)CC1 | 23.5 (≈ 48.5 µM) | 100 | 100 | 98 | 81 |
| CC(C)(C)OC(=O)N[C@@H](Cc1ccccc1)[C@H](O)CN1CCN(c2ccccc2)CC1 | > 50 | 100 | 95 | 94 | 58 |
| CC(C)(C)OC(=O)N[C@@H](Cc1ccccc1)[C@H](O)CN1CCN(Cc2ccccc2)CC1 | 14.9 (≈ 33.9 µM) | 95 | 100 | 100 | 100 |
| CC(C)(C)OC(=O)N[C@@H](Cc1ccccc1)[C@H](O)CN1CCN(Cc2ccc(Cl)cc2)CC1 | 7.7 (≈ 16.2 µM) | 100 | 100 | 100 | 88 |
| CN1CCN(C[C@@H](O)[C@H](Cc2ccccc2)NC(=O)OC(C)(C)C)CC1 | > 50 | 94 | 100 | 100 | 100 |
| COc1ccc(CN2CCN(C[C@@H](O)[C@H](Cc3ccccc3)NC(=O)OC(C)(C)C)CC2)cc1OC | 7 (≈ 14 µM) | 100 | 100 | 100 | 83 |
| Cc1cccc(C)c1OCC(=O)N[C@@H](Cc1ccccc1)[C@@H](O)C[C@H](Cc1ccccc1)NC(=O)[C@H](C(C)C)N1CCCNC1=O [LOPINAVIR] | 1.7 (≈ 2.7 µM) | – | – | – | – |
| CC(C)(C)NC(=O)[C@@H]1C[C@@H]2CCCC[C@@H]2CN1C[C@@H](O)[C@H](Cc1ccccc1)NC(=O)[C@H](CC(N)=O)NC(=O)c1ccc2ccccc2n1 [SAQUINAVIR] | 7 (≈ 10.4 µM) | – | – | – | – |
